ChEMBL document CHEMBL5154633 (J Med Chem, 2022)
Active and inactive are the calls of the source. The rule behind the calls is not given here.

What was measured:
SARS-CoV-2 [1] = experiment: Antiviral activity against SARS-COV 2 infected in human Calu-3 cells assessed as inhibition of viral replication after 48 hrs by qRT-PCR analysis; assay type: functional, organism-based; details: Severe acute respiratory syndrome coronavirus 2, Calu-3, 48 h
SARS-CoV-2 [2] = experiment: Antiviral activity against SARS-COV 2 infected in African green monkey Vero E6 cells assessed as inhibition of viral replication after 48 hrs by qRT-PCR analysis; assay type: functional, organism-based; details: Severe acute respiratory syndrome coronavirus 2, Vero C1008, 48 h
SARS-CoV-2 [3] = experiment: Antiviral activity against SARS-COV 2 infected in human Caco-2 cells assessed as inhibition of viral replication after 48 hrs by qRT-PCR analysis; assay type: functional, organism-based; details: Severe acute respiratory syndrome coronavirus 2, Caco-2, 48 h
[4] = AUC in human plasma at 3 to 225 mg, iv administered as 2 hr infusion; assay type: ADME, organism-based; set-up: time 2 hrs, route iv; details: dose 3-225 mg
[5] = Half life in human plasma at 3 to 225 mg, iv administered as 2 hr infusion; assay type: ADME, organism-based; details: dose 3-225 mg
Vero C1008 = experiment: Cytotoxicity against African green monkey Vero cells assessed as reduction in cell viability upto 50 uM measured for 48 hrs by CCK8 assay; assay type: toxicity, cell-based; details: chlorocebus sabaeus, vero c1008, 48 h
In short: (§1)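 Vero E6, Calu-3 or Caco-2 cells were seeded at 20 000/well. They were exposed to 0, 0.01, 0.1, 1, 5, 10 or 50 μM compound for 48 h, and viability was read by CCK-8.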

Calu-3 = experiment: Cytotoxicity against human Calu-3 cells assessed as reduction in cell viability upto 50 uM measured for 48 hrs by CCK8 assay; assay type: toxicity, cell-based; details: calu-3, 48 h; in short: as §1
Caco-2 = experiment: Cytotoxicity against human Caco-2 cells assessed as reduction in cell viability upto 50 uM measured for 48 hrs by CCK8 assay; assay type: toxicity, cell-based; details: caco-2, 48 h; in short: as §1
[6] = AUC(0 to t) in Sprague-Dawley rat at 30 mg/kg, iv measured over 48 hrs by HPLC/MS analysis; assay type: ADME, organism-based; set-up: dose 30 mg/kg, time 48 hrs, route iv; details: in vivo
[7] = AUC(0 to t) in Sprague-Dawley rat at 30 mg/kg, ig measured over 48 hrs by HPLC/MS analysis; assay type: ADME, organism-based; set-up: dose 30 mg/kg, time 48 hrs, route ig; details: in vivo, po
[8] = Tmax in Sprague-Dawley rat at 30 mg/kg, iv measured over 48 hrs by HPLC/MS analysis; assay type: ADME, organism-based; details: in vivo
[9] = Tmax in Sprague-Dawley rat at 30 mg/kg, ig measured over 48 hrs by HPLC/MS analysis; assay type: ADME, organism-based; details: in vivo, po
[10] = Cmax in Sprague-Dawley rat at 30 mg/kg, iv measured over 48 hrs by HPLC/MS analysis; assay type: ADME, organism-based; set-up: dose 30 mg/kg, time 48 hrs, route iv; details: in vivo
[11] = Oral bioavailability in Sprague-Dawley rat at 30 mg/kg measured over 48 hrs by HPLC/MS analysis; assay type: ADME, organism-based; details: in vivo
SARS-CoV-2 [12] = experiment: Antiviral activity against SARS-CoV-2 infected in AAV-human ACE2 transduced BALB/c mouse assessed as viral clearance in lungs at 25 mg/kg/day, ip administered 1 day prior to viral infection and measured after 2 days post infection by focus forming assay; assay type: functional, organism-based; details: Severe acute respiratory syndrome coronavirus 2, time 3.0 day
[13] = Toxicity AAV-human ACE2 transduced BALB/c mouse infected with SARS-COV2 assessed as loss of body weight at 25 mg/kg/day, ip administered 1 day prior to viral infection and treated for 8 days; assay type: organism-based; details: in vivo, 192 h, time 8 day
[14] = Toxicity in BALB/c mouse infected with MHV-A59 assessed as change in body weight at 100 mg/kg, ip administered at 0.5 hrs post infection followed by 50 mg/kg administered daily measured upto 14 days; assay type: organism-based; details: in vivo, 336 h, time < 14 day
In short: (§2)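 MHV-A59-infected male BALB/c mice (3–4 weeks) were dosed 100 mg/kg IG or IP at 0.5 hpi, then 50 mg/kg daily for 4 d. Uninfected drug-treated and PBS-only groups served as controls. Body weight was recorded daily for 14 d, N = 8 per group.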

Murine hepatitis virus [15] = experiment: Antiviral activity against MHV-A59 infected in BALB/c mouse assessed as improvement in survival at 100 mg/kg, ig administered at 0.5 hrs post infection followed by 50 mg/kg administered daily measured upto 14 days; assay type: functional; details: time <= 14 day
In short: (§3)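 Male SPF BALB/c mice, 3–4 weeks old, were inoculated intranasally with 30 μL MHV-A59 in PBS (TCID50 10^-7.125/100 μL). They received 100 mg/kg IG or IP at 0.5 hpi, then 50 mg/kg once daily for the next 4 d. Untreated infected controls received PBS. Survival was followed for 14 d, N = 8 per group.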

Murine hepatitis virus [16] = experiment: Antiviral activity against MHV-A59 infected in BALB/c mouse assessed as improvement in survival at 100 mg/kg, ip administered at 0.5 hrs post infection followed by 50 mg/kg administered daily measured upto 14 days; assay type: functional; details: time <= 14 day; in short: as §3
Murine hepatitis virus [17] = experiment: Antiviral activity against MHV-A59 infected in BALB/c mouse assessed as reduction in viral titer in liver at 100 mg/kg, ig administered at 0.5 hrs post infection followed by 50 mg/kg administered daily measured upto 14 days by qRT-PCR analysis; assay type: functional; set-up: scale not given: the % may be the effect or the level left; details: time <= 14 day
In short: (§4)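 Male BALB/c mice were infected intranasally with MHV-A59 and dosed 100 mg/kg IG or IP at 0.5 hpi, then 50 mg/kg daily. Three mice per group were killed at 3 dpi. Liver RNA was extracted and viral load quantified by qRT-PCR against PBS-treated infected controls.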

Murine hepatitis virus [18] = experiment: Antiviral activity against MHV-A59 infected in BALB/c mouse assessed as reduction in viral titer in liver at 100 mg/kg, ip administered at 0.5 hrs post infection followed by 50 mg/kg administered daily measured upto 14 days by qRT-PCR analysis; assay type: functional; set-up: scale not given: the % may be the effect or the level left; details: time <= 14 day; in short: as §4
[19] = Toxicity in BALB/c mouse infected with MHV-A59 assessed as change in body weight at 100 mg/kg, ig administered at 0.5 hrs post infection followed by 50 mg/kg administered daily measured upto 14 days; assay type: organism-based; details: in vivo, po, 336 h, time < 14 day; in short: as §2

CCC(CC)COC(=O)[C@H](C)N[P@](=O)(OC[C@H]1O[C@@](C#N)(c2ccc3c(N)ncnn23)[C@H](O)[C@@H]1O)Oc1ccccc1
IC50 (SARS-CoV-2 [1]): 650 nM
IC50 (SARS-CoV-2 [2]): 1350 nM
IC50 (SARS-CoV-2 [3]): 580 nM
AUC at 2 h [4]: 1590 ng·h/mL
half-life [5]: < 60 min

N#C[C@@]1(c2ccc3c(N)ncnn23)O[C@H](CO)[C@@H](O)[C@H]1O [GS-441524]
IC50 (SARS-CoV-2 [1]): 3210 nM
IC50 (SARS-CoV-2 [2]): 700 nM
IC50 (SARS-CoV-2 [3]): 3620 nM
Activity (Vero C1008): Non-Toxic
Activity (Calu-3): Non-Toxic
Activity (Caco-2): Non-Toxic
AUC(0-t) at 48 h [6]: 592 µg·h/mL
AUC(0-t) at 48 h [7]: 28700 ng·h/mL
Tmax [8]: 6 min
Tmax [9]: 56.4 min
Cmax [10]: 164 µg/mL
bioavailability [11]: 4.84%
Activity (SARS-CoV-2 [12]): Active
Activity [13]: Non-Toxic
Activity [14]: Toxic
Activity (Murine hepatitis virus [15]): 100%
Activity (Murine hepatitis virus [16]): 100%
Activity (Murine hepatitis virus [17]): 99.9%
Activity (Murine hepatitis virus [18]): 99.9%
Activity [19]: Toxic
AUC at 2 h [4]: 2230 ng·h/mL
